Experimental findings from ChEMBL document CHEMBL1156114 (Bioorg Med Chem Lett, 2009) are described below.

A short description of data set [1]: Cytotoxicity against human HEL cells assessed as alteration of cell morphology by microscopy. Type of data set: cell-based. In outline: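 Confluent human embryonic lung (HEL) cell cultures, run in parallel with a VZV plaque-reduction assay. Compound added at varying concentrations in duplicate. Cells were examined by microscope for altered morphology. MCC is the lowest compound concentration that gives a microscopically detectable change in cell morphology.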

For data set [2], the target named is T1, Thymidine kinase (Varicella-zoster virus) (UniProt P0C0E6).
T1 sequence (whole entry): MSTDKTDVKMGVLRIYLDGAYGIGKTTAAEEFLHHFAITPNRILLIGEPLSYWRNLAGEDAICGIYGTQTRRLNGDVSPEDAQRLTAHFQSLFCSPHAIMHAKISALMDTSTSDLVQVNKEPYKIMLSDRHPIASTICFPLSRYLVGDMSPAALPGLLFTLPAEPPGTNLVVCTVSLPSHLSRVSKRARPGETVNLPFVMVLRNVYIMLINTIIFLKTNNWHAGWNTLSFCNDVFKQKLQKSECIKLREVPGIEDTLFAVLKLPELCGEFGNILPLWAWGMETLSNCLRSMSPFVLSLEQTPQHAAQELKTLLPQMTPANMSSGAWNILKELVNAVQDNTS
Put plainly: Ratio of Vmax to Km for Varicella zoster virus recombinant thymidine kinase. As to conditions: Human alphaherpesvirus 3. In a few lines:
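Km and Vmax for each compound as VZV TK substrate, from monophosphate formation at 0.5, 2, 5 and 12.5 µM compound. Enzyme in Tris-HCl pH 8 with 2.5 mM ATP and MgCl2, 37 °C, 60 min. Product quantified by reversed-phase HPLC with fluorescence detection (ex 340/em 415 nm).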

The target of a further data set is T2, Thymidine kinase (Varicella-zoster virus, UniProt P0C0E6).
T2 sequence (P0C0E6 whole entry): T1 sequence (whole entry)
Briefly: Displacement of [CH3-3H]deoxythymidine from Varicella zoster virus recombinant thymidine kinase after 30 mins. Details: species or system Human alphaherpesvirus 3. In outline:
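Inhibition of VZV TK phosphorylation of 1 µM [CH3-3H]dThd (0.1 µCi) in 50 mM Tris-HCl pH 8.0, 2.5 mM MgCl2, 10 mM DTT, 2.5 mM ATP, 10 mM NaF, 1 mg/mL BSA. Reaction started with enzyme, 37 °C for 30 min. Product captured on DE-81 discs, washed in ammonium formate then ethanol, and counted by scintillation. IC50 is the concentration inhibiting phosphorylation by 50%.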

The test system of data set [3] is Human alphaherpesvirus 3. Put plainly: Antiviral activity against Varicella zoster virus OKA infected human HEL cells assessed as reduction in viral plaque formation after 5 days. As to conditions: Human alphaherpesvirus 3, strain Oka vaccine, 120 h. It counts as functional, cell-based. In a few lines:
(§1)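 Confluent HEL cells infected with VZV at 20 PFU/well for 2 h. Residual virus removed, then compound added at varying concentrations in duplicate. Plaques counted after 5 days.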

The test system of data set [4] is Human alphaherpesvirus 3. Put plainly: Antiviral activity against thymidine kinase deficient Varicella zoster virus 07/1 infected human HEL cells assessed as reduction in viral plaque formation after 5 days. Type of data set: functional, organism-based. Conditions: Human alphaherpesvirus 3, 07/1, HEL, 120 h. In a few lines:
as §1

The test system of data set [5] is Human alphaherpesvirus 3. Briefly: Antiviral activity against Varicella zoster virus YS infected human HEL cells assessed as reduction in viral plaque formation after 5 days. Type of data set: functional, organism-based. As to conditions: Human alphaherpesvirus 3, YS, 120 h. In a few lines:
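Confluent HEL cells infected with VZV at 20 PFU/well for 2 h. Residual virus removed, then compound added at varying concentrations in duplicate. Plaques counted after 5 days. EC50 is the concentration reducing plaque formation by 50% versus untreated controls.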

Substrate in data set [6]: CCCCCc1ccc(-c2cc3cn([C@H]4C[C@H](O)[C@@H](CO)O4)c(=O)nc3o2)cc1
Put plainly: (§2) Activity at Varicella zoster virus recombinant thymidine kinase assessed as 5-monophosphate BCNA formation after 60 mins by HPLC. Conditions: Human alphaherpesvirus 3. In outline: (§3)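 VZV TK (1.5 pg) in 50 mM Tris-HCl pH 8, 2.5 mM MgCl2, 10 mM DTT, 2.5 mM ATP, 10 mM NaF; compound at 0.5, 2, 5 and 12.5 µM in DMSO; 37 °C for 60 min. Stopped in ice-cold methanol and centrifuged. Reversed-phase HPLC with ion-pairing phosphate buffer/acetonitrile gradient; nucleoside and 5'-monophosphate quantified by fluorescence (ex 340, em 415 nm).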

Substrate in data set [7]: CCCCCc1ccc(-c2cc3cn([C@@H]4O[C@H](CO)[C@@H](O)[C@H]4F)c(=O)nc3o2)cc1
Described as §2. Conditions: Human alphaherpesvirus 3. In outline:
as §3

Substrate in data set [8]: CCCCCc1ccc(-c2cc3cn([C@@H]4O[C@H](CO)[C@@H](O)C4(F)F)c(=O)nc3o2)cc1
The data set is described as §2. As to conditions: Human alphaherpesvirus 3. In outline: as §3

Substrate in data set [9]: CCCCCc1ccc(-c2cc3cn([C@@H]4O[C@H](CO)[C@@H](O)[C@@H]4F)c(=O)nc3o2)cc1
Described as §2. As to conditions: Human alphaherpesvirus 3. In a few lines: as §3

`CCCCCc1ccc(-c2cc3cn([C@@H]4O[C@H](CO)[C@@H](O)[C@@H]4F)c(=O)nc3o2)cc1`: the MCC in [1] is greater than 50 µM. For the same molecule, in data set [2], the Ratio was found to be 45. For the same molecule, the IC50 (as a rule, the point on the concentration scale where inhibition reaches its midpoint) at Thymidine kinase amounted to 38 µM. For the same molecule, the EC50 (commonly the concentration at which the effect is half-maximal) in the data set with Human alphaherpesvirus 3 [3] was 0.007 µM; in the data set on Human alphaherpesvirus 3 [4], greater than 50 µM; in the data set on Human alphaherpesvirus 3 [5], 0.011 µM.
For the molecule `CCCCCc1ccc(-c2cc3cn([C@@H]4O[C@H](CO)[C@@H](O)[C@H]4F)c(=O)nc3o2)cc1`, in data set [1], the MCC was greater than 50 µM. Also, the Ratio in [2] was found to be 7.2. Besides, the IC50 on Thymidine kinase amounted to 2.7 µM. In addition, the EC50 with Human alphaherpesvirus 3 [3] is 0.75 µM; in the data set on Human alphaherpesvirus 3 [4], greater than 20 µM.
As for `CCCCCc1ccc(-c2cc3cn([C@H]4C[C@H](O)[C@@H](CO)O4)c(=O)nc3o2)cc1` [CF1743], the MCC in [1] is no less than 50 µM. The half-maximal inhibitory concentration (IC50) on Thymidine kinase came out at 3.3 µM.
With `CCCCCc1ccc(-c2cc3cn([C@@H]4O[C@H](CO)[C@@H](O)C4(F)F)c(=O)nc3o2)cc1`, the MCC in [1] is no less than 50 µM. For the same molecule, the Ratio in data set [2] came to 14. Moreover, the IC50 at Thymidine kinase amounted to 13 µM. For the same molecule, the EC50 in the data set on Human alphaherpesvirus 3 [3] is 1.5 µM; with Human alphaherpesvirus 3 [4] it was greater than 50 µM; in the data set with Human alphaherpesvirus 3 [5] it was 6.7 µM.

B1: Thymidine kinase (Varicella-zoster virus), P0C0E6 (protein)
chain: T1 sequence (whole entry)
Consider B1, for which the Km (commonly the substrate concentration at which the rate is half of its maximum) came to 1.58 µM in [6], 0.47 µM in data set [7], 0.95 µM in [8] and 1.11 µM in [9]. In addition, the maximum rate (Vmax) (as a rule, the top rate of the reaction or transport when substrate is in excess) worked out at 22 µM/h in [6], 3.4 µM/h in data set [7], 14 µM/h in data set [8] and 50 µM/h in data set [9].
